Laboratory results reported in ChEMBL document CHEMBL3868627, “Radical scavenging and antibacterial activity of caffemides against gram positive, gram negative and clinical drug resistance bacteria” (Bioorg Med Chem Lett, 2016).

Assay: Antioxidant activity assessed as DPPH free radical scavenging activity measured after 30 mins by spectrophotometry
Type: functional
Method in brief: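 DPPH radical scavenging in ethanolic solution with a final DPPH concentration of 100 µM. Absorbance read at 517 nm. Percent inhibition = (A control − A test)/A control, where the control is DPPH without sample. The inhibition-versus-concentration plot gives EC50, the concentration giving a 50% drop in absorbance. Mean ± S.D. of three independent trials.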

**Q.** Which EC50 does the source give for `O=C(/C=C/c1ccc(O)c(O)c1)NCCc1c[nH]c2ccccc12` here?
**A.** The EC50 was 58.8 µM.

**Q.** For `O=C(/C=C/c1ccc(O)c(O)c1)Nc1ccc(F)cc1`, which EC50 is on record?
**A.** The EC50 was 24.1 µM.

**Q.** With `Nc1ccc(NC(=O)/C=C/c2ccc(O)c(O)c2)cc1` as the compound, how does the EC50 read?
**A.** The EC50 was 36 µM.

**Q.** For `O=C(/C=C/c1ccc(O)c(O)c1)Nc1ccccc1`, which EC50 is on record?
**A.** The EC50 was 52.6 µM.

**Q.** Which EC50 does the source give for `O=C(O)/C=C/c1ccc(O)c(O)c1` [CAFFEIC ACID] here?
**A.** Its EC50 is 30.9 µM.

**Q.** For `CC(C)(C)c1ccc(O)c(NC(=O)/C=C/c2ccc(O)c(O)c2)c1`, which EC50 is on record?
**A.** Its EC50 is 11.9 µM.

**Q.** With `CC(=O)c1cccc(NC(=O)/C=C/c2ccc(O)c(O)c2)c1` as the compound, how does the EC50 read?
**A.** The EC50 was 10.6 µM.

**Q.** For `O=C(/C=C/c1ccc(O)c(O)c1)Nc1cc(Cl)c(O)c(Cl)c1`, which EC50 is on record?
**A.** Its EC50 is 5.51 µM.

**Q.** For `O=C(/C=C/c1ccc(O)c(O)c1)Nc1ccccc1Sc1ccccc1`, which EC50 is on record?
**A.** The EC50 was 27 µM.

**Q.** For `O=C(/C=C/c1ccc(O)c(O)c1)Nc1ccc2ccccc2c1`, which EC50 is on record?
**A.** Its EC50 is 47.3 µM.

**Q.** For `Cc1cc([N+](=O)[O-])ccc1NC(=O)/C=C/c1ccc(O)c(O)c1`, which EC50 is on record?
**A.** Its EC50 is 13.2 µM.

**Q.** Which EC50 does the source give for `O=C(/C=C/c1ccc(O)c(O)c1)Nc1ccc([N+](=O)[O-])cc1` here?
**A.** The EC50 was 7.21 µM.

**Q.** With VITAMIN E as the compound, how does the EC50 read?
**A.** Its EC50 is 50.9 µM.
